Measured values from different studies.
Each line is one published result; the experiments were not run side by side.
Organism: Mycobacterium tuberculosis
Effect on: microbial growth

SMILES | method | cells | strain | time | MIC
O=C1C(=NNc2nc(-c3ccccc3)cs2)C(N=Cc2ccccc2O)=NN1c1ccccc1 | resazurin | – | H37RV | – | 25 µg/mL
Cc1ccc(C)n1-c1ccc(-c2nnc(-c3cccc([N+](=O)[O-])c3)[nH]2)cc1 | broth dilution | – | H37RV | 21 days | 16 µg/mL
CCCCCCCCCCC[C@@H](C[C@@H]1OC(=O)[C@H]1CCCCCC)OC(=O)[C@H](CC(C)C)NC=O | resazurin | – | H37RA | – | 24 µg/mL
COC(=O)c1cc(-c2cccc(NC(=S)Nc3ccc(Cl)cc3)c2)on1 | – | – | ATCC27294 H37RV | 7 days | 1 µg/mL
CC1SC2(CCC(c3ccccc3)CC2)N(NC(=O)c2[nH]c3ccc(Cl)cc3c2-c2ccccc2)C1=O (centres unmarked) | – | – | ATCC27294 H37RV | – | 7.8 µM
C[C@@H]1CN(CC2CCCCC2)C[C@H](C)N1c1nc(=O)c2cc(C(F)(F)F)cc(C#N)c2s1 | resazurin | – | H37RV | – | > 2 µM
Cc1cn2c(C(=O)NCc3ccc(S(F)(F)(F)(F)F)cc3)c(C)nc2s1 | – | – | H37RV | 5 days | 0.4 µM
NNC(=O)c1ccncc1 | – | THP-1 | H37RV | – | 0.22 µM
NNC(=O)c1ccncc1 | – | – | – | – | 0.03 µg/mL
Cc1ccc(C)n1-c1ccc(-c2nnco2)cc1 | broth dilution | – | H37RV | 21 days | 4 µg/mL
O=C(C1CCCN(S(=O)(=O)c2ccc([N+](=O)[O-])cc2)C1)N1CCN(C(c2ccc(F)cc2)c2ccc(F)cc2)CC1 (centres unmarked) | – | – | ATCC27294 H37RV | – | > 25 µg/mL
COC(=O)c1cc(-c2cccc(NC(=O)Nc3cccc(Cl)c3)c2)on1 | – | – | ATCC27294 H37RV | 7 days | 0.5 µg/mL
CCc1nc2ccc(Cl)cn2c1C(=O)NCc1ccc(S(F)(F)(F)(F)F)cc1 | – | – | H37RV | 5 days | 0.014 µM
O=C1CC[C@@H]2CN(Cc3ccccc3)CC[C@@]23OC[C@H](C2CC2)N13 | – | – | H37RV | – | 37 µM
NNC(=O)c1ccncc1 | – | – | H37RV | 5 days | 0.3 µM
Cc1ccc(C)n1-c1ccc(-c2nnc(-c3ccc(Br)cc3)[nH]2)cc1 | broth dilution | – | H37RV | 21 days | 2 µg/mL
CC1CC(C)(C)CC2(C1)SC(C)C(=O)N2NC(=O)c1[nH]c2ccc(Cl)cc2c1-c1ccccc1 (centres unmarked) | – | – | ATCC27294 H37RV | – | 1000 µM
O=C1C(=NNc2nc(-c3ccccc3)cs2)C(N=Cc2ccc(Cl)cc2)=NN1c1ccccc1 | resazurin | – | H37RV | 5 days | 51.5 µM
CC1SC2(CCCC2)N(NC(=O)c2[nH]c3ccc(Cl)cc3c2-c2ccccc2)C1=O (centres unmarked) | – | – | ATCC27294 H37RV | – | 250 µM
COC(=O)c1cc(-c2cccc(NC(=O)Nc3ccc(Cl)c(Cl)c3)c2)on1 | – | – | ATCC27294 H37RV | 7 days | 0.25 µg/mL
Cc1c(Cc2ccc(F)cc2)c(=O)n2c([nH]c3ccccc32)c1C#N | broth dilution | – | H37RV | – | 2 µg/mL
O=C1COCCN1c1ccc(CO[C@@H]2COc3nc([N+](=O)[O-])cn3C2)cc1 | – | – | H37RV | – | 0.4 to 0.8 µg/mL
O=C1C(=NNc2nc(-c3ccccc3)cs2)C(N=Cc2ccccc2Cl)=NN1c1ccccc1 | resazurin | – | H37RV | – | 25 µg/mL
COC(=O)c1cc(-c2cccc(NC(=O)Nc3ccc(C)c(Cl)c3)c2)on1 | – | – | ATCC27294 H37RV | 7 days | 16 µg/mL
CO[C@H]1/C=C/O[C@@]2(C)Oc3c(C)c(O)c4c(O)c(c(/C=N/N5CCN(C)CC5)c(O)c4c3C2=O)NC(=O)/C(C)=C\C=C\[C@H](C)[C@H](O)[C@@H](C)[C@@H](O)[C@@H](C)[C@H](OC(C)=O)[C@@H]1C | resazurin | – | H37RV | 14 days | 0.075 µM

SMILES | method | cells | strain | time | MIC
C=C[C@@H](O)C#CC#C[C@@H](O)/C=C\CCCCCCC | resazurin | – | ATCC35801 ERDMAN | 7 days | 6 µg/mL
Cc1ccc(C)n1-c1ccc(-c2nnc(-c3ccccc3[N+](=O)[O-])[nH]2)cc1 | broth dilution | – | H37RV | 21 days | 16 µg/mL
COc1cc(C=NC2=NN(c3ccccc3)C(=O)C2=NNc2nc(-c3ccccc3)cs2)ccc1O | resazurin | – | H37RV | – | 12.5 µg/mL
CO[C@H]1/C=C/O[C@@]2(C)Oc3c(C)c(O)c4c(O)c(c(/C=N/N5CCN(C)CC5)c(O)c4c3C2=O)NC(=O)/C(C)=C\C=C\[C@H](C)[C@H](O)[C@@H](C)[C@@H](O)[C@@H](C)[C@H](OC(C)=O)[C@@H]1C | broth dilution | – | – | – | 0.4 µg/mL
COC(=O)c1cc(-c2cccc(NC(=S)Nc3ccc(F)cc3)c2)on1 | – | – | ATCC27294 H37RV | 7 days | 4 µg/mL
C[C@H]1COc2c(N3CCN(C)CC3)c(F)cc3c(=O)c(C(=O)O)cn1c23 | resazurin | – | H37RA | 14 days | 0.12 µg/mL
O=C(CNS(=O)(=O)c1ccc([N+](=O)[O-])cc1)N1CCN(C(c2ccc(F)cc2)c2ccc(F)cc2)CC1 | – | – | ATCC27294 H37RV | – | 25 µg/mL
COc1cccc(C=NC2=NN(c3ccccc3)C(=O)C2=NNc2nc(-c3ccccc3)cs2)c1 | resazurin | – | H37RV | – | 12.5 µg/mL
CC1SC2(CCCCC2)N(NC(=O)c2[nH]c3ccc(Cl)cc3c2-c2ccccc2)C1=O (centres unmarked) | – | – | ATCC27294 H37RV | – | 250 µM
CC(C)[C@H]1CO[C@]23CCN(Cc4ccccc4)C[C@H]2CCC(=O)N13 | resazurin | – | H37RV | 7 days | 5.73 µM
COC(=O)c1cc(-c2cccc(NC(=O)Nc3cc(OC)ccc3OC)c2)on1 | – | – | ATCC27294 H37RV | 7 days | 0.5 µg/mL
COC1C(O)C(n2ccc(=O)[nH]c2=O)OC1C(OC1OC(C(=O)Nc2ccc(F)c(F)c2)=CC(O)C1O)C(N)=O (centres unmarked) | resazurin | – | H37RV | – | 1.56 µg/mL
COC(=O)c1cc(-c2cccc(NC(=O)Nc3cccc(Cl)c3Cl)c2)on1 | – | – | ATCC27294 H37RV | 7 days | 0.5 µg/mL
O=C(NC(=O)c1cc2c(F)cc(F)cc2[nH]1)c1cccc(Cl)c1 | resazurin | – | H37RV | – | > 96 µM
O=[N+]([O-])c1ccc(/C(O)=C/C(=S)S)cc1 | – | – | H37RA | – | 7.8 µg/mL
Nc1ncnc2c1ncn2[C@@H]1O[C@H](COS(N)(=O)=O)[C@@H](O)[C@H]1O | – | – | H37RV | – | 0.16 µg/mL
CC[C@H]1OC(=O)[C@H](C)[C@@H](O[C@H]2C[C@@](C)(OC)[C@@H](O)[C@H](C)O2)[C@H](C)[C@@H](O[C@@H]2O[C@H](C)C[C@H](N(C)C)[C@H]2O)[C@](C)(OC)C[C@@H](C)C(=O)[C@H](C)[C@@H](O)[C@]1(C)O | resazurin | – | H37RA | 14 days | 8 µg/mL
N#Cc1cc(C(F)(F)F)cc2c(=O)nc(N3CCN(CC4CCOC4)CC3)sc12 (centres unmarked) | resazurin | – | H37RV | – | 1.9 µM
CCC1CCC2(CC1)SC(C)C(=O)N2NC(=O)c1[nH]c2ccc(Cl)cc2c1-c1ccccc1 (centres unmarked) | – | – | ATCC27294 H37RV | – | 1000 µM
O=C(Nc1ccc2c(c1)OC(F)(F)O2)Nc1ccc(Cl)c(C(F)(F)F)c1 | – | – | H37RV | – | 2 µM
NNC(=O)c1ccncc1 | – | – | ATCC27294 H37RV | 7 days | 0.03 µg/mL
CO[C@H]1/C=C/O[C@@]2(C)Oc3c(C)c(O)c4c(O)c(c(/C=N/N5CCN(C)CC5)c(O)c4c3C2=O)NC(=O)/C(C)=C\C=C\[C@H](C)[C@H](O)[C@@H](C)[C@@H](O)[C@@H](C)[C@H](OC(C)=O)[C@@H]1C | – | – | W4 | – | 0.016 µM
Cc1c(Cc2ccc(C(C)(C)C)cc2)c(=O)n2c([nH]c3ccccc32)c1C#N | broth dilution | – | H37RV | – | 1 µg/mL
NNC(=O)c1ccncc1 | – | – | H37RV | – | 0.05 µg/mL
CC1=NN(CNc2ccc(O)cc2)C(=O)C1=NNn1c(-c2ccccc2)nc2ccccc2c1=O | resazurin | – | H37RV | – | 53.5 µM
